In ChEMBL document CHEMBL1240435, “Synthesis of some 3-substituted amino-4,5-tetramethylene thieno[2,3-d][ 1,2,3]-triazin-4(3H)-ones as potential antimicrobial agents” (2010):
In brackets after ≈: the same amount, converted by molar mass.

Key:
Salmonella typhi [1] = assay: Antibacterial activity against Salmonella typhi after 24 hrs by tube dilution method; assay type: functional, Salmonella enterica subsp. enterica serovar Typhi; conditions: Salmonella enterica
[2] = tested on: Staphylococcus epidermidis; assay: Antibacterial activity against Staphylococcus epidermidis after 24 hrs by tube dilution method; assay type: functional
Escherichia coli [3] = assay: Antibacterial activity against Escherichia coli after 24 hrs by tube dilution method; assay type: functional
Aspergillus niger [4] = assay: Antifungal activity against Aspergillus niger after 48 hrs by tube dilution method; assay type: functional
Cryptococcus neoformans [5] = assay: Antifungal activity against Cryptococcus neoformans after 48 hrs by tube dilution method; assay type: functional
Aspergillus niger [6] = assay: Antifungal activity against Aspergillus niger at 50 ug/ml after 48 hrs by agar cup diffusion method; assay type: functional; conditions: read-out: IZ
Candida albicans [7] = assay: Antifungal activity against Candida albicans at 50 ug/ml after 48 hrs by agar cup diffusion method; assay type: functional; conditions: read-out: IZ
Candida albicans [8] = assay: Antifungal activity against Candida albicans after 48 hrs by tube dilution method; assay type: functional
Staphylococcus aureus [9] = assay: Antibacterial activity against Staphylococcus aureus after 24 hrs by tube dilution method; assay type: functional
Salmonella typhi [10] = assay: Antibacterial activity against Salmonella typhi at 50 ug/ml after 24 hrs by agar cup diffusion method; assay type: functional, Salmonella enterica subsp. enterica serovar Typhi; conditions: Salmonella enterica, read-out: IZ
Summary of the method: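 Agar cup diffusion against an ATCC or IMTECH standard strain. The test compound is dissolved in DMF. A fresh bacterial subculture in isotonic NaCl is mixed into sterile medium at 40–45 °C and poured into plates. Solution is added to marked wells, left 5 min, then covered 1 h. Plates are incubated at 37 °C for 24 h. The inhibition zone is the mean of three readings, with ampicillin as reference.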

Escherichia coli [11] = assay: Antibacterial activity against Escherichia coli at 50 ug/ml after 24 hrs by agar cup diffusion method; assay type: functional; conditions: read-out: IZ
Summary of the method: (§1)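 Compounds dissolved in DMF. A fresh bacterial subculture in isotonic NaCl was mixed into sterile assay medium at 40–45 °C and poured into Petri dishes. Test solution went into marked wells. Plates stood 5 min, were covered for 1 h, then incubated at 37 °C for 24 h. Inhibition zones were measured as the average of three readings.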

Staphylococcus aureus [12] = assay: Antibacterial activity against Staphylococcus aureus at 50 ug/ml after 24 hrs by agar cup diffusion method; assay type: functional; conditions: read-out: IZ; summary of the method: as §1
[13] = tested on: Staphylococcus epidermidis; assay: Antibacterial activity against Staphylococcus epidermidis at 50 ug/ml after 24 hrs by agar cup diffusion method; assay type: functional; conditions: read-out: IZ; summary of the method: as §1
Cryptococcus neoformans [14] = assay: Antifungal activity against Cryptococcus neoformans at 50 ug/ml after 48 hrs by agar cup diffusion method; assay type: functional; conditions: read-out: IZ

Compound | MIC (Salmonella typhi [1]) [µg/mL] | MIC [2] [µg/mL] | MIC (Escherichia coli [3]) [µg/mL] | MIC (Aspergillus niger [4]) [µg/mL] | MIC (Cryptococcus neoformans [5]) [µg/mL] | zone of inhibition at 50 µg/mL (Aspergillus niger [6]) [mm] | zone of inhibition at 50 µg/mL (Candida albicans [7]) [mm] | MIC (Candida albicans [8]) [µg/mL] | MIC (Staphylococcus aureus [9]) [µg/mL] | zone of inhibition at 50 µg/mL (Salmonella typhi [10]) [mm] | zone of inhibition at 50 µg/mL (Escherichia coli [11]) [mm] | zone of inhibition at 50 µg/mL (Staphylococcus aureus [12]) [mm] | zone of inhibition at 50 µg/mL [13] [mm] | zone of inhibition at 50 µg/mL (Cryptococcus neoformans [14]) [mm]
O=c1[nH]nnc2sc3c(c12)CCCC3 | 37.5 (≈ 181 µM) | 37.5 (≈ 181 µM) | 50 (≈ 241 µM) | 37.5 (≈ 181 µM) | 125 (≈ 603 µM) | 4 | 3 | 50 (≈ 241 µM) | 37.5 (≈ 181 µM) | – | – | – | – | –
Cn1nnc2sc3c(c2c1=O)CCCC3 | 37.5 (≈ 169 µM) | 37.5 (≈ 169 µM) | 50 (≈ 226 µM) | 37.5 (≈ 169 µM) | 125 (≈ 565 µM) | 6 | 4 | 50 (≈ 226 µM) | 37.5 (≈ 169 µM) | 14 | 12 | 16 | 18 | –
CCn1nnc2sc3c(c2c1=O)CCCC3 | 37.5 (≈ 159 µM) | 37.5 (≈ 159 µM) | 50 (≈ 212 µM) | 37.5 (≈ 159 µM) | 125 (≈ 531 µM) | 6 | 5 | 50 (≈ 212 µM) | 37.5 (≈ 159 µM) | 16 | 16 | 18 | 16 | –
O=c1c2c3c(sc2nnn1-c1ccccc1)CCCC3 | 37.5 (≈ 132 µM) | 25 (≈ 88.2 µM) | 37.5 (≈ 132 µM) | 37.5 (≈ 132 µM) | 125 (≈ 441 µM) | 6 | 4 | 50 (≈ 176 µM) | 25 (≈ 88.2 µM) | 12 | 12 | 20 | 17 | –
Cc1ccccc1-n1nnc2sc3c(c2c1=O)CCCC3 | 25 (≈ 84.1 µM) | 25 (≈ 84.1 µM) | 37.5 (≈ 126 µM) | 25 (≈ 84.1 µM) | 75 (≈ 252 µM) | 6 | 4 | 37.5 (≈ 126 µM) | 25 (≈ 84.1 µM) | 12 | 14 | 20 | 18 | –
Cc1cccc(-n2nnc3sc4c(c3c2=O)CCCC4)c1 | 25 (≈ 84.1 µM) | 25 (≈ 84.1 µM) | 37.5 (≈ 126 µM) | 25 (≈ 84.1 µM) | 75 (≈ 252 µM) | 8 | 4 | 37.5 (≈ 126 µM) | 25 (≈ 84.1 µM) | 14 | 14 | 24 | 20 | 6
Cc1ccc(-n2nnc3sc4c(c3c2=O)CCCC4)cc1 | 25 (≈ 84.1 µM) | 25 (≈ 84.1 µM) | 37.5 (≈ 126 µM) | 25 (≈ 84.1 µM) | 75 (≈ 252 µM) | 8 | 5 | 37.5 (≈ 126 µM) | 25 (≈ 84.1 µM) | 18 | 20 | 28 | 28 | 5
O=c1c2c3c(sc2nnn1-c1ccc(F)cc1)CCCC3 | 12.5 (≈ 41.5 µM) | 6.75 (≈ 22.4 µM) | 12.5 (≈ 41.5 µM) | 12.5 (≈ 41.5 µM) | 75 (≈ 249 µM) | 10 | 8 | 37.5 (≈ 124 µM) | 6.75 (≈ 22.4 µM) | 24 | 26 | 32 | 32 | 8
O=c1c2c3c(sc2nnn1-c1ccccc1Cl)CCCC3 | 12.5 (≈ 39.3 µM) | 12.5 (≈ 39.3 µM) | 25 (≈ 78.7 µM) | 12.5 (≈ 39.3 µM) | 50 (≈ 157 µM) | 14 | 8 | 25 (≈ 78.7 µM) | 12.5 (≈ 39.3 µM) | 20 | 24 | 30 | 30 | 9
O=c1c2c3c(sc2nnn1-c1cccc(Cl)c1)CCCC3 | 12.5 (≈ 39.3 µM) | 12.5 (≈ 39.3 µM) | 25 (≈ 78.7 µM) | 12.5 (≈ 39.3 µM) | 50 (≈ 157 µM) | 13 | 8 | 25 (≈ 78.7 µM) | 12.5 (≈ 39.3 µM) | 24 | 26 | 32 | 30 | 8
O=c1c2c3c(sc2nnn1-c1ccc(Cl)cc1)CCCC3 | 12.5 (≈ 39.3 µM) | 12.5 (≈ 39.3 µM) | 25 (≈ 78.7 µM) | 12.5 (≈ 39.3 µM) | 37.5 (≈ 118 µM) | 16 | 10 | 25 (≈ 78.7 µM) | 12.5 (≈ 39.3 µM) | 26 | 26 | 34 | 32 | 10
O=c1c2c3c(sc2nnn1-c1ccc(F)c(Cl)c1)CCCC3 | 12.5 (≈ 37.2 µM) | 12.5 (≈ 37.2 µM) | 25 (≈ 74.5 µM) | 25 (≈ 74.5 µM) | 50 (≈ 149 µM) | 10 | 7 | 37.5 (≈ 112 µM) | 12.5 (≈ 37.2 µM) | 20 | 24 | 26 | 24 | 8
CC1(C)S[C@@H]2[C@H](NC(=O)[C@H](N)c3ccccc3)C(=O)N2[C@H]1C(=O)O [AMPICILLIN] | 6.25 (≈ 17.9 µM) | 1.56 (≈ 4.46 µM) | 4 (≈ 11.4 µM) | – | – | – | – | – | 0.5 (≈ 1.43 µM) | 26 | 28 | 40 | 36 | –
Clc1ccc(COC(Cn2ccnc2)c2ccc(Cl)cc2Cl)c(Cl)c1.O=[N+]([O-])O (stereo not drawn) [MICONAZOLE NITRATE] | – | – | – | 10 | 20 | 16 | 12 | 12.5 | – | – | – | – | – | 14
